Measured values: ChEMBL document CHEMBL1123571, “[(6,7-Dichlorobenzo[b]thien-5-yl)oxy]acetic acids and 1,1-dioxides. 1. A structurally novel class of diuretics with hypotensive activity” (1987)
Several values for one entry are separate records, joined by “and”; a condition that tells them apart may be missing. Equal values may be shown once.

Key:
Rattus norvegicus [1] = assay: Hypotensive activity was determined in Spontaneously hypertensive rats (SHR) and peak decrease in systolic blood pressure on third day,2h post administration of 50 mg/kg oral dose was determined; assay type: functional, Artery
In short: (§1)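 Okamoto-Aoki spontaneously hypertensive rats were dosed orally every day with compound suspended in distilled water with Tween 80. Systolic BP was taken by tail-cuff plethysmography on day 1 (predose, 2 h), day 3 (predose, 2 h) and day 5 (predose, 2 and 4 h). The value is the peak fall at day 3, 2 h postdose, ± SEM. Four rats were used in the screen and 4–8 per dose in dose-response.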

Mus musculus [2] = assay: Diuretic activity in saline loaded mice, activity is expressed as the sodium present in urine as mean milli equivalent/kg per 5 hr at 64 mg/kg oral dose; assay type: functional
In short: (§2)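 Male CD-1 mice (18–24 g), 10 per treatment group, housed five per metabolic cage. Compound was given orally in 1% saline at 10 mL/kg, with a vehicle control group. Pooled urine was analysed for sodium by flame photometry. Values are mean mequiv/kg over 0–5 h.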

Rattus norvegicus [3] = assay: Hypotensive activity was determined in Spontaneously hypertensive rats (SHR) and initial blood pressure was determined at 50 mg/kg oral dose; assay type: functional
Mus musculus [4] = assay: Compound was tested for diuretic activity in saline loaded mice, activity is expressed as the sodium present in urine as mean milli equivalent/kg per 5 hr at 128 mg/kg oral dose; assay type: functional; in short: as §2
Mus musculus [5] = assay: Compound was tested for diuretic activity in saline loaded mice, activity is expressed as the sodium present in urine as mean milli equivalent/kg per 5 hr at 32 mg/kg oral dose; assay type: functional; in short: as §2
Rattus norvegicus [6] = assay: Hypotensive activity was determined in Spontaneously hypertensive rats (SHR) and peak decrease in systolic blood pressure on third day,2h post administration of 30 mg/kg oral dose was determined; assay type: functional, Artery; in short: as §1
Rattus norvegicus [7] = assay: Hypotensive activity was determined in Spontaneously hypertensive rats (SHR) and initial blood pressure was determined at 10 mg/kg oral dose; assay type: functional
Rattus norvegicus [8] = assay: Hypotensive activity was determined in Spontaneously hypertensive rats (SHR) and initial blood pressure was determined at 30 mg/kg oral dose; assay type: functional
Rattus norvegicus [9] = assay: Hypotensive activity was determined in Spontaneously hypertensive rats (SHR) and peak decrease in systolic blood pressure on third day,2h post administration of 10 mg/kg oral dose was determined; assay type: functional, Artery; in short: as §1
Mus musculus [10] = assay: Compound was tested for diuretic activity in saline loaded mice, activity is expressed as the sodium present in urine as mean milli equivalent/kg per 5 hr at 16 mg/kg oral dose; assay type: functional; in short: as §2
Rattus norvegicus [11] = assay: Hypotensive activity was determined in Spontaneously hypertensive rats (SHR) and initial blood pressure was determined at 3 mg/kg oral dose; assay type: functional
Rattus norvegicus [12] = assay: Hypotensive activity was determined in Spontaneously hypertensive rats (SHR) and peak decrease in systolic blood pressure on third day,2h post administration of 3 mg/kg oral dose was determined; assay type: functional, Artery; in short: as §1
Rattus norvegicus [13] = species: Rattus norvegicus; assay: Initial blood pressure before treatment; assay type: functional
In short: (§3)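 Grollman renal hypertension (one kidney, one wrap) in male Sprague-Dawley rats. Under pentobarbital (50 mg/kg ip) the right kidney was removed and silk sutures were tied around both poles of the left kidney. After 3 weeks, rats with systolic BP >150 mmHg were selected. Oral dosing followed. Systolic BP was measured by tail-cuff plethysmography as day/hour readings, and the change was taken against the initial pressure.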

Rattus norvegicus [14] = assay: Hypotensive activity after 10 mg/kg oral dose in rats (Change in blood pressure after treatment (day/hours)); assay type: functional; in short: as §3
Rattus norvegicus [15] = species: Rattus norvegicus; assay: Change in blood pressure (Initial blood pressure- Post drug blood pressure); assay type: functional; in short: as §3
Rattus norvegicus [16] = assay: Hypotensive activity after 50 mg/kg oral dose in rats (Change in blood pressure after treatment (day/hours)); assay type: functional; in short: as §3

Compound | Change in BP (Rattus norvegicus [1]) | mequiv of Na+/kg (Mus musculus [2]) | Initial blood pressure (Rattus norvegicus [3]) | further results
CCC(=O)c1cc2cc(OCC(=O)O)c(Cl)c(Cl)c2s1 | -1 mmHg | 1.18 0-5h | 173 mmHg | 
CC(=O)c1cc2cc(OCC(=O)O)c(Cl)c(Cl)c2s1 | -28 mmHg | 1.16 0-5h | 199 mmHg | 
CC(C)C1=Cc2cc(OCC(=O)O)c(Cl)c(Cl)c2S1(=O)=O | -33 mmHg | 2.58 0-5h | 192 mmHg | mequiv of Na+/kg (Mus musculus [4]): 5.32 0-5h; mequiv of Na+/kg (Mus musculus [5]): 0.88 0-5h
CC(C)CC1=Cc2cc(OCC(=O)O)c(Cl)c(Cl)c2S1(=O)=O | -14 mmHg | 3.24 0-5h | 176 mmHg | 
O=C(O)COc1cc2ccsc2c(Cl)c1Cl | 2 mmHg | 1 0-5h | 201 mmHg | 
O=C(O)COc1cc2c(c(Cl)c1Cl)S(=O)(=O)C1=C2CCCC1 | -8 mmHg | 0 0-5h | 179 mmHg | 
CCCCc1cc2cc(OCC(=O)O)c(Cl)c(Cl)c2s1 | -47 mmHg | 0.88 0-5h | 173 mmHg | Change in BP (Rattus norvegicus [6]): -16 mmHg; Initial blood pressure (Rattus norvegicus [7]): 171 mmHg; Initial blood pressure (Rattus norvegicus [8]): 173 mmHg; Change in BP (Rattus norvegicus [9]): -17 mmHg
Cc1csc2c(Cl)c(Cl)c(OCC(=O)O)cc12 | -12 mmHg | 0.8 0-5h | 203 mmHg | 
O=C(O)COc1cc2c(c(Cl)c1Cl)S(=O)(=O)C=C2 | -3 mmHg | 0.33 0-5h | 201 mmHg | 
CC(C)c1cc2cc(OCC(=O)O)c(Cl)c(Cl)c2s1 | -41 mmHg | 2.52 0-5h | 179 mmHg | Change in BP (Rattus norvegicus [6]): -32 mmHg; Initial blood pressure (Rattus norvegicus [7]): 178 mmHg; Initial blood pressure (Rattus norvegicus [8]): 195 mmHg; mequiv of Na+/kg (Mus musculus [10]): 1.24 0-5h; Change in BP (Rattus norvegicus [9]): -14 mmHg; mequiv of Na+/kg (Mus musculus [5]): 1.64 0-5h
O=C(O)COc1cc2c(c(Cl)c1Cl)S(=O)(=O)C(C1CCCCC1)=C2 | -43 mmHg | 1.25 0-5h | 202 mmHg | Initial blood pressure (Rattus norvegicus [11]): 187 mmHg; Change in BP (Rattus norvegicus [6]): -30 mmHg; Initial blood pressure (Rattus norvegicus [8]): 167 mmHg; Change in BP (Rattus norvegicus [12]): -32 mmHg
CCCc1cc2cc(OCC(=O)O)c(Cl)c(Cl)c2s1 | -1 mmHg | 1.74 0-5h | 181 mmHg | 
CCCC1=Cc2cc(OCC(=O)O)c(Cl)c(Cl)c2S1(=O)=O |  | 3.13 0-5h |  | Initial blood pressure (Rattus norvegicus [13]): 166 mmHg; Initial blood pressure (Rattus norvegicus [11]): 205 mmHg; mequiv of Na+/kg (Mus musculus [4]): 4.99 0-5h; Change in BP (Rattus norvegicus [6]): -64 mmHg; Initial blood pressure (Rattus norvegicus [8]): 202 mmHg; Change in BP (Rattus norvegicus [12]): -52 mmHg; Post drug blood pressure (Rattus norvegicus [14]): 135 mmHg and 156 mmHg and 153 mmHg and 167 mmHg; mequiv of Na+/kg (Mus musculus [10]): 1.06 0-5h; mequiv of Na+/kg (Mus musculus [5]): 1.79 0-5h
CCCCC1=Cc2cc(OCC(=O)O)c(Cl)c(Cl)c2S1(=O)=O | -24 mmHg | 2.42 0-5h | 185 mmHg | 
CC1=C(C)S(=O)(=O)c2c1cc(OCC(=O)O)c(Cl)c2Cl | -17 mmHg | 0.92 0-5h | 165 mmHg | 
O=C(O)COc1cc2cc(CO)sc2c(Cl)c1Cl | -5 mmHg | 1.23 0-5h | 199 mmHg | 

Compound | Change in BP (Rattus norvegicus [1]) | mequiv of Na+/kg (Mus musculus [2]) | Initial blood pressure (Rattus norvegicus [3]) | further results
CC1=Cc2cc(OCC(=O)O)c(Cl)c(Cl)c2S1(=O)=O | -25 mmHg | 4.34 0-5h | 180 mmHg | mequiv of Na+/kg (Mus musculus [4]): 6.36 0-5h; mequiv of Na+/kg (Mus musculus [10]): 1.33 0-5h; mequiv of Na+/kg (Mus musculus [5]): 2.11 0-5h
CCC1=Cc2cc(OCC(=O)O)c(Cl)c(Cl)c2S1(=O)=O | -8 mmHg | 3.35 0-5h | 213 mmHg | mequiv of Na+/kg (Mus musculus [4]): 6.51 0-5h; mequiv of Na+/kg (Mus musculus [10]): 0.66 0-5h; mequiv of Na+/kg (Mus musculus [5]): 1.84 0-5h
O=C(O)COc1cc2c3c(sc2c(Cl)c1Cl)CCCC3 | -12 mmHg | 0.45 0-5h | 177 mmHg | 
O=C(O)COc1cc2cc(C3CCCCC3)sc2c(Cl)c1Cl | 2 mmHg | 1.6 0-5h | 178 mmHg | 
Cc1sc2c(Cl)c(Cl)c(OCC(=O)O)cc2c1C | -37 mmHg | 0.13 0-5h | 192 mmHg | 
O=C(O)COc1cc2c(c(Cl)c1Cl)S(=O)(=O)C(C1CCCC1)=C2 | -17 mmHg | 1.79 0-5h | 180 mmHg | 
O=C(O)COc1cc2cc(C3CCCC3)sc2c(Cl)c1Cl | -31 mmHg | 1.3 0-5h | 193 mmHg | 
CC(C)(O)c1cc2cc(OCC(=O)O)c(Cl)c(Cl)c2s1 | -25 mmHg | 4.4 0-5h | 193 mmHg | mequiv of Na+/kg (Mus musculus [4]): 6.24 0-5h; mequiv of Na+/kg (Mus musculus [10]): 0.53 0-5h; mequiv of Na+/kg (Mus musculus [5]): 2.21 0-5h
CCC(O)c1cc2cc(OCC(=O)O)c(Cl)c(Cl)c2s1 (stereo not given) | -22 mmHg | 3.89 0-5h | 166 mmHg | 
CC(O)c1cc2cc(OCC(=O)O)c(Cl)c(Cl)c2s1 (stereo not given) | -7 mmHg | 2.86 0-5h | 183 mmHg | 
CC(O)C1=Cc2cc(OCC(=O)O)c(Cl)c(Cl)c2S1(=O)=O (stereo not given) | -9 mmHg | 0.43 0-5h | 176 mmHg | 
CC(C)Cc1cc2cc(OCC(=O)O)c(Cl)c(Cl)c2s1 | 4 mmHg | 1.29 0-5h | 176 mmHg | 
C=C(CC)C(=O)c1ccc(OCC(=O)O)c(Cl)c1Cl [ETHACRYNIC ACID] |  | 4.14 0-5h |  | 
NS(=O)(=O)c1cc2c(cc1Cl)NCNS2(=O)=O [HYDROCHLOROTHIAZIDE] | -26 mmHg |  | 188 mmHg | Initial blood pressure (Rattus norvegicus [13]): 168 mmHg; Delta blood pressure (Rattus norvegicus [15]): -18 mmHg [middle of 4 runs]; Post drug blood pressure (Rattus norvegicus [16]): 156 mmHg and 133 mmHg and 148 mmHg and 150 mmHg
O=C(O)COc1ccc(C(=O)c2cccs2)c(Cl)c1Cl [TICRYNAFEN] | -14 mmHg | 3.31 0-5h | 200 mmHg | 
